The text below walks through data of article PMC6771261 (Journal of natural products, 2019).

The subject of one experiment is HRECs. Nature of the experiment: Matrigel based tube formation assay. Conditions: HRECs on Matrigel, 8 hours, different concentrations. Format: cell-based, human. The method, boiled down: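 HRECs (passage 5–8) in EGM-2 were seeded at 15,000 cells per well onto Matrigel-coated wells, with DMSO vehicle or a range of test compound concentrations. A known antiangiogenic homoisoflavonoid served as positive control. After 8 h, wells were imaged and tube length was quantified by image analysis. Mean ± SEM, n=3–6 wells, duplicate experiments; one-way ANOVA with Dunnett's post hoc test vs DMSO.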

Experiment [1] concerns HUVECs (human umbilical vein endothelial cells). The settings on record: read-out: GI50 (HUVEC); as reported; cited from earlier work.
In experiment [2] the test system is HRECs (human retinal microvascular endothelial cells). Conditions: read-out: GI50 (HREC); as reported; cited from earlier work.
The subject of a further experiment is Y79 retinoblastoma cells. Conditions: read-out: GI50 (Y79); as reported; cited from earlier work.
The test system of experiment [3] is 92–1 uveal melanoma cells. The settings on record: read-out: GI50 (92–1); as reported; cited from earlier work.

Usually GI50 stands for the concentration giving 50% growth inhibition.

As for `CCOc1ccc(C(=O)/C=C/c2ccc(OC)c(OC)c2)c(O)c1C` [Compound 50, (E)-3-(3,4-dimethoxylphenyl)-1-(4-ethoxy-2-hydroxy-3-methyl-phenyl)prop-2-en-1-one], the “ability of HRECs to form tubes (tubule length compared to DMSO control)” value in the experiment on HRECs is “effective”.
Consider `COc1ccc(CC2COc3cc(O)c(OC)c(O)c3C2=O)cc1O` (stereo not shown) [cremastranone], for which the GI50 in experiment [1] was 0.38 µM; in experiment [2] it was 0.22 µM; in the experiment with Y79 retinoblastoma cells, 9.8 µM; in experiment [3], 48 µM.
On to `COc1ccc(C[C@@H]2COc3cc(OC)c(OC)c(OC)c3C2=O)cc1O` [Compound 45, 5,6,7-trimethoxy-3(R)-(3ʹhydroxy-4ʹ-methoxybenzyl)-4-chromanone], for which, in the experiment on HRECs, the “ability of HRECs to form tubes (tubule length compared to DMSO control)” value was “effective”.
On the same count and under the same terms, the entry for `COc1ccc(/C=C2\COc3cc(OC)c(OC)c(O)c3C2=O)cc1O` [Compound 48, (E)-5-hydroxy-6,7-trimethoxy-3-(3ʹhydroxy-4ʹ-methoxybenzylidene)-4-chromanone] is “effective”.
